From article PMC4474499 (Science Advances, 2015)

Key:
human TLR2 = human TLR2 (Homo sapiens, UniProt O60603+Q15399); assay: SEAP reporter gene detection assay in HEK-Blue hTLR2 cells; format: cell-based
How it was run: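 HEK-Blue hTLR2 cells (SEAP reporter), 4 × 10^4/well, grown 24 h. Then 24 h in Opti-MEM/0.5% FBS with compounds at 0–50 μM or 0–100 μM. Pam3CSK4 (0–66 nM) used as reference agonist. Supernatant heat-treated 30 min at 65°C, cooled, mixed with SEAP buffer and CSPD substrate; luminescence read after 20 min.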

human TLR3 = target: T1, human TLR3 (Homo sapiens, UniProt O15455); assay: SEAP reporter gene detection assay in HEK-Blue TLR3 cells; format: cell-based; conditions: 0 to 20 μM, 24 hours
T1 sequence (O15455 24-904): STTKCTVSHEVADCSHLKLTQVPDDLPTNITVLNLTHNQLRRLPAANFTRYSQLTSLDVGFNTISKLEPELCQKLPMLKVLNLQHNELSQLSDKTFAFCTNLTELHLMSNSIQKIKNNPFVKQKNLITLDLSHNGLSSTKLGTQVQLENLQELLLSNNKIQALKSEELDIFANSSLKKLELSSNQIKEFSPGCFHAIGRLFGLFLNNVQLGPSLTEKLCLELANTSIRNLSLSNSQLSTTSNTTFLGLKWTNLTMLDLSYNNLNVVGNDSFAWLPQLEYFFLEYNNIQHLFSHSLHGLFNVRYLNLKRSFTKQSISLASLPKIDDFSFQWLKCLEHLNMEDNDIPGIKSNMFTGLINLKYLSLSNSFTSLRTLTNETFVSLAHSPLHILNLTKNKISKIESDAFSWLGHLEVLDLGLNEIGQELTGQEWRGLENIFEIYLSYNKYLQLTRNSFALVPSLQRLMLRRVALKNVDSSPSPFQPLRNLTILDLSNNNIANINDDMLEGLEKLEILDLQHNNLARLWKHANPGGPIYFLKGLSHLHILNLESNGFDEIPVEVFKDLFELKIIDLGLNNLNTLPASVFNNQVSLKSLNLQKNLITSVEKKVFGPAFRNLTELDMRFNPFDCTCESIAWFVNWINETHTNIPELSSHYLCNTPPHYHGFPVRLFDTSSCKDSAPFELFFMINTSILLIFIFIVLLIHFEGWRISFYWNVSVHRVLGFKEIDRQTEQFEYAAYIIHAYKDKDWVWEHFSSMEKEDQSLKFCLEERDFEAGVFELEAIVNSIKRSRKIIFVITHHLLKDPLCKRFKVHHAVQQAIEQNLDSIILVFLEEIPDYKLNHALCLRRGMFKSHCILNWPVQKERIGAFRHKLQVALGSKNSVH
How it was run: (§1)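 HEK 293 cells stably carrying the human TLR and a SEAP reporter, 4 × 10^4/well, grown 24 h. Then 24 h in Opti-MEM/0.5% FBS with test compound. Positive controls: poly(I:C) 0–10.9 μg/ml (TLR3), LPS 0–36.5 ng/ml (TLR4), FLA-BS 0–10 μg/ml (TLR5), R848 0–6 μg/ml (TLR7, TLR8). Supernatant heated 30 min at 65°C, then CSPD substrate added; luminescence read after 20 min.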

human TLR5 = human TLR5 (Homo sapiens, UniProt O60602); assay: SEAP reporter gene detection assay in HEK-Blue TLR5 cells; format: cell-based; conditions: 0 to 20 μM, 24 hours
How it was run: as §1

HEK-Blue hTLR2 cells = assay: QUANTI-Blue SEAP assay with anti-hTLR antibodies; format: cell-based, human; conditions: 60 nM, 24 hours
How it was run: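 HEK-Blue hTLR2 cells, 4 × 10^4/well, grown 24 h. Then 24 h in Opti-MEM/0.5% FBS containing 60 nM test compound, 0.66 nM Pam3CSK4 or 0.77 nM Pam2CSK4. Anti-hTLR1 IgG, anti-hTLR2 IgA or anti-hTLR6 IgA added at 0–10 μg/ml. Supernatant incubated with QUANTI-Blue 1 h at 37°C; A655 read.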

NF-κB = assay: U937 NF-κB–GFP reporter assay; format: cell-based, human; conditions: U937 cells
TNF-α = TNF-α ELISA in Raw 264.7 cells; format: cell-based; conditions: Mus musculus, RAW264.7, 24 h, read-out: EC50, TNF-α production
How it was run: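 RAW 264.7 cells, 1 × 10^6/well in six-well plates, grown 24 h. Medium refreshed (RPMI 1640). Treated 24 h with test compound; 66 nM Pam3CSK4 as positive control. Supernatants frozen at −80°C. TNF-α quantified by sandwich ELISA against recombinant cytokine standards, each sample in triplicate.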

human TLR1/2 = human TLR1/2 (Homo sapiens, UniProt O60603+Q15399); assay: Competition binding ELISA assay with biotin-labeled Pam3CSK4; conditions: 50 nM (100 ng/ml) Biotin-Pam3, 0 to 7 μM CU-T12-9
How it was run: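 Human TLR1 (5 μg/ml) plus TLR2 (4 μg/ml), or BSA, coated in 0.1 M acetate pH 5.0 overnight at 4°C. Blocked with 5% BSA 1 h. Biotin-Pam3CSK4 with or without test compound, 1 h RT. Then streptavidin-HRP (1:2000) 1 h, TMB 10–30 min, stopped with 1 M H3PO4. A450 read, 620 nm reference. Signal at zero compound set as 100%.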

hTLR1 and hTLR2 = hTLR1 and hTLR2 (Homo sapiens, UniProt O60603+Q15399); assay: SEC-LS assay of TLR1/2 heterodimer formation; format: biochemical; conditions: CU-T12-9 0 to 40 μM or Pam3CSK4 260 nM (400 ng/ml)
How it was run: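 Human TLR2 in PBS pH 7.4 preincubated 2 h at RT with test compound or Pam3CSK4. Equimolar hTLR1 then added (final about 10 μM each) for 2 h at 37°C. Both proteins were baculovirus/insect-cell products. Samples filtered (0.1 μm) and run on size-exclusion column in PBS at 1 ml/min. Detection by in-line multi-angle light scattering, refractive index and UV.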

human TLR2, sequence (O60603 21-784): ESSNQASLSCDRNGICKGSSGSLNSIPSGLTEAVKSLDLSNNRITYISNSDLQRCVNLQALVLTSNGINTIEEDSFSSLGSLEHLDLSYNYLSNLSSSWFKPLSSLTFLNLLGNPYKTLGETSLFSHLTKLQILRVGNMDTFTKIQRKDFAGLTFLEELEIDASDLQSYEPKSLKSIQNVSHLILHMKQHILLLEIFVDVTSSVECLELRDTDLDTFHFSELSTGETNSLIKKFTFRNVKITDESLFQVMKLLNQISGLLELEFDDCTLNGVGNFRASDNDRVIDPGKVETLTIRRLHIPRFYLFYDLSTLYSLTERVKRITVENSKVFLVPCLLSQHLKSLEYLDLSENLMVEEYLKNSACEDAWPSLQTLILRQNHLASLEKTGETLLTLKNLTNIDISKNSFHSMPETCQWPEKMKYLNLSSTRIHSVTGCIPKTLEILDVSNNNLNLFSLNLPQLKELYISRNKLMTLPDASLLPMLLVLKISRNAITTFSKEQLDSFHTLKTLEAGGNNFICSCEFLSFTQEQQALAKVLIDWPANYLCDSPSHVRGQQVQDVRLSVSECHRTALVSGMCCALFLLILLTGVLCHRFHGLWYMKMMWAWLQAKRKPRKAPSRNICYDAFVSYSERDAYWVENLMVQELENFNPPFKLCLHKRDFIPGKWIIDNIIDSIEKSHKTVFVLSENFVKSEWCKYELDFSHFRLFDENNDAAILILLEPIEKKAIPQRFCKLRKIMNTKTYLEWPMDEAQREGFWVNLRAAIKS
human TLR2, sequence (Q15399 25-786): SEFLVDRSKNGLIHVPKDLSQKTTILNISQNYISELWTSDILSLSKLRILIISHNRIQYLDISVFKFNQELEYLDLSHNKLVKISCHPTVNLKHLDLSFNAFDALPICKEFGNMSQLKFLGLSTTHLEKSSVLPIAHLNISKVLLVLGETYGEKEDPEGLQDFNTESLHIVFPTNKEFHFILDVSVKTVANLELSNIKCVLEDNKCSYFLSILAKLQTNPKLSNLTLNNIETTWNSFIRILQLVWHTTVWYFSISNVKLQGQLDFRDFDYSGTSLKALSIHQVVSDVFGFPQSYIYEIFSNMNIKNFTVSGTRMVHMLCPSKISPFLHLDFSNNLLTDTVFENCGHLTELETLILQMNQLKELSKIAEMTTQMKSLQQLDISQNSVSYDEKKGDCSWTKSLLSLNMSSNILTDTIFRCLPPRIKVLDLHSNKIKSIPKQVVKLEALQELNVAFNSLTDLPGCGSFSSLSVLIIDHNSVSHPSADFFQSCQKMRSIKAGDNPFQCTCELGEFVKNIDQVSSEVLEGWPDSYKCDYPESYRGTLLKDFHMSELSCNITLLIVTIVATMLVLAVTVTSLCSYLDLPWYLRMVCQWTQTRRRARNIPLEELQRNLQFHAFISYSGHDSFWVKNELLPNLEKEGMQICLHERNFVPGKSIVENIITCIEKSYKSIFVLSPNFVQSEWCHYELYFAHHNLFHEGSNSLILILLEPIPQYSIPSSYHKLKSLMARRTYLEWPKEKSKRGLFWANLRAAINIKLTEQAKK
human TLR5, sequence (O60602 21-858): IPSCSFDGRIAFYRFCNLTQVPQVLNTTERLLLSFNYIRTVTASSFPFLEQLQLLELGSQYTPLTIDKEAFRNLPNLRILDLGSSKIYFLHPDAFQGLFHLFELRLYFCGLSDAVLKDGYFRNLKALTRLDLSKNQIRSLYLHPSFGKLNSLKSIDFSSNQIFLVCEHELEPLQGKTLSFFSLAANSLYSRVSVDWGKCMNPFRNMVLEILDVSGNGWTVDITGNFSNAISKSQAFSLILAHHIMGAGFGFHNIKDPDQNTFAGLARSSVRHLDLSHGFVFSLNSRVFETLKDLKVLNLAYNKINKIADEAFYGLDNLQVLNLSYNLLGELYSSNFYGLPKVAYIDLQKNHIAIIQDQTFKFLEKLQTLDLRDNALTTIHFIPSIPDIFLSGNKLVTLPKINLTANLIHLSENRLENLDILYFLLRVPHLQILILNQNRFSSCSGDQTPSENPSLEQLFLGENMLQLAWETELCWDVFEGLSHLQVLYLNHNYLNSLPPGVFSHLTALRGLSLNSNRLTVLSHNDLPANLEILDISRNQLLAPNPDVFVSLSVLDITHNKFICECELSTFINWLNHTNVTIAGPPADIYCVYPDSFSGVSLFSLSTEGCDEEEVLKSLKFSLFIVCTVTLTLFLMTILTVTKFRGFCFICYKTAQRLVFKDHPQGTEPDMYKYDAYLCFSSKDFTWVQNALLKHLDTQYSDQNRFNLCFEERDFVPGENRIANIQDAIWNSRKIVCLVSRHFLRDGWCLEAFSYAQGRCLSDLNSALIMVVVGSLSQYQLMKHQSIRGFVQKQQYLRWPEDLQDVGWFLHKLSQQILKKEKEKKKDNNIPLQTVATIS
human TLR1/2, sequence (Q15399 25-580 limits assumed): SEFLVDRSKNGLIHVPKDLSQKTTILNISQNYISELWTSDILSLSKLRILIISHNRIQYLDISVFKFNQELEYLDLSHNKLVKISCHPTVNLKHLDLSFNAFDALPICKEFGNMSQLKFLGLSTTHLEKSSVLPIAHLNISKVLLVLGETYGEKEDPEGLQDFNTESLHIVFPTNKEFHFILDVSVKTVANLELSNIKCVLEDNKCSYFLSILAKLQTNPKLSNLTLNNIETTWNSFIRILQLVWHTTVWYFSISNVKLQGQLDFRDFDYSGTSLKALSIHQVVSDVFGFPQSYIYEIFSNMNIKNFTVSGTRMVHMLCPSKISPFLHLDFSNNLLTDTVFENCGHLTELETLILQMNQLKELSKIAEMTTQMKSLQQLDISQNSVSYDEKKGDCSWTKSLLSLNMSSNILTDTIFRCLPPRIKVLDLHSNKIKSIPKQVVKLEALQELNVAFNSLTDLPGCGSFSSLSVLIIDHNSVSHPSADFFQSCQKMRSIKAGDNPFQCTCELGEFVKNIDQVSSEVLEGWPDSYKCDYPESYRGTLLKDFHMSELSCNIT
human TLR1/2, sequence (O60603 21-588 limits assumed): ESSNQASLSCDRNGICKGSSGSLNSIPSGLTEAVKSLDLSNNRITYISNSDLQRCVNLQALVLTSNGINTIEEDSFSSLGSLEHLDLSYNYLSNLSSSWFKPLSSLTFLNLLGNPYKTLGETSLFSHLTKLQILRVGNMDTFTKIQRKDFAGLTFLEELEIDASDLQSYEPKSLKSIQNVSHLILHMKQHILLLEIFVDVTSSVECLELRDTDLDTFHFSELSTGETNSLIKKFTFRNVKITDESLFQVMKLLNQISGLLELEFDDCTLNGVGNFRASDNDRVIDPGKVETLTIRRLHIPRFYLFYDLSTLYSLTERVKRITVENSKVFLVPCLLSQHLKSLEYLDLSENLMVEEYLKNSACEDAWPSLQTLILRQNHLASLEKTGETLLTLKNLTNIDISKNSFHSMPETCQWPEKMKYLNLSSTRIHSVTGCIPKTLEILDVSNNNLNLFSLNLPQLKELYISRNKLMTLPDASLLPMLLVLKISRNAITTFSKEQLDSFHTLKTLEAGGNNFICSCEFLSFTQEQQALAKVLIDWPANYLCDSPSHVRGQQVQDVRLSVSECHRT
hTLR1 and hTLR2, sequence (Q15399 25-580 limits assumed): as the sequence (Q15399 25-580 limits assumed) above
hTLR1 and hTLR2, sequence (O60603 21-588 limits assumed): as the sequence (O60603 21-588 limits assumed) above

EC50 (human TLR2): 52.9 ± 6.2 nM
activation of SEAP signaling, hTLR2 (human TLR2; 0 to 20 μM, 24 hours): strongly activate
increase in potency relative to GA (factor) (human TLR2; replacement of –NO2 at R3): 50
activation of SEAP signaling, TLR3 (human TLR3): not in other TLR-overexpressing cells
activation of SEAP signaling, TLR5 (human TLR5): not in other TLR-overexpressing cells
EC50 (TNF-α): 60.5 ± 17 nM
competition with Biotin-Pam3 binding to TLR1/2 (human TLR1/2): can compete
TLR1/2 heterodimer formation (hTLR1 and hTLR2): Heterodimer formation was detected
Compound: CNc1ccc([N+](=O)[O-])cc1-n1cnc(-c2ccc(C(F)(F)F)cc2)c1 [CU-T12-9, N-methyl-4-nitro-2-(4-(4-(trifluoromethyl)phenyl)-1H-imidazol-1-yl)aniline]
activation of QUANTI-Blue SEAP signaling (HEK-Blue hTLR2 cells): strongly activates
NF-κB activation (NF-κB; 5 μM, 24 hours): comparable activation to 66 nM (100 ng/ml) Pam3CSK4
NF-κB activation (NF-κB; 20 μM (GA even up to 100 μM)): excellent NF-κB activation
